From ChEMBL document CHEMBL4364341, “Radiosensitization of Head and Neck Squamous Cell Carcinoma (HNSCC) by a Podophyllotoxin” (ACS Med Chem Lett, 2019) come the findings set out here.

Molecules are shown by their SMILES. Active and inactive are the calls of the source. The rule behind the calls is not given here.

In test [1] the test system is FaDu. Kind of test: Synergistic antiproliferative activity against human FADU cells assessed as fractional inhibition at 0.5 uM preincubated for 1 hr followed by irradiation with 5 Gy IR and measured after 6 days by MTT assay (reference value: 0.097). It is filed as functional. Put shortly: (§1)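 FaDu or SCC-25 cells were grown in DMEM with 10% FBS at 37 °C and 5% CO2. They were seeded at 1000 cells/well in 96-well plates for 24 h, then dosed with compound (fresh DMSO stock diluted in medium) or vehicle. After 1 h, X-rays were given with a sliding 5 mm lead shield, so one plate held 0, 2.5, 5 and 10 Gy columns. After 6 days, MTT (0.5 mg/mL, 45 min) was added, then DMSO, and A570 was read. Values were normalised to the unirradiated vehicle control. Fractional inhibition = 1 − surviving fraction.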

Test [2] relates to FaDu. Kind of test: Synergistic antiproliferative activity against human FADU cells assessed as combination index at 0.005 uM preincubated for 1 hr followed by irradiation with 2.5 Gy IR and measured after 6 days by MTT assay. The format is functional. Put shortly: (§2)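 Combination index was calculated by the Chou–Talalay median-effect method from the 6-day MTT viability data of the single-plate compound/X-ray (2.5, 5, 10 Gy) design. CI < 1 denotes synergy, CI = 1 additivity and CI > 1 antagonism.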
(Tetrazolium assays rely on reduction of a dye to a coloured formazan, in cell work by metabolically active cells.)

Test [3] concerns SCC-25. Kind of test: Synergistic antiproliferative activity against human SCC25 cells assessed as reduction in colony formation unit followed by irradiation with 5 Gy IR and measured after 10 to 14 days by crystal violet staining based assay. The format is functional, cell-based.
Test [4] relates to SCC-25. Kind of test: Antiproliferative activity against human SCC25 cells assessed as fractional inhibition at 0.5 uM after 6 days in absence of irradiation by MTT assay. It is filed as functional. Put shortly:
as §1

Test [5] deals with FaDu. Kind of test: Synergistic antiproliferative activity against human FADU cells assessed as combination index at 5 uM preincubated for 1 hr followed by irradiation with 10 Gy IR and measured after 6 days by MTT assay. The format is functional. Put shortly:
as §2

Test [6] has as its system FaDu. The experiment in a line: Synergistic antiproliferative activity against human FADU cells assessed as fractional inhibition at 5 uM preincubated for 1 hr followed by irradiation with 10 Gy IR and measured after 6 days by MTT assay (reference value: 0.388). It is filed as functional. Put shortly: as §1
Test [7] relates to FaDu. The experiment in a line: Induction of apoptosis in human FADU cells assessed as increase in Bax at 0.5 uM followed by irradiation with 5 Gy IR incubated for 48 hrs by immunoblot analysis. It is filed as functional, cell-based. Put shortly:
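FaDu cells received compound at 0.5 μM, 5 Gy IR, or both. After 48 h, lysates were immunoblotted for NRF2, cyclin B1, CDK1, Bax and Bcl-2. Membranes were then stripped and reprobed for β-actin as the loading control.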
In general terms: Immunoblotting shows a protein as a band on a membrane.

The subject of test [8] is FaDu. Kind of test: Synergistic antiproliferative activity against human FADU cells assessed as fractional inhibition at 0.05 uM preincubated for 1 hr followed by irradiation with 2.5 Gy IR and measured after 6 days by MTT assay (reference value: 0.131). The format is functional. Put shortly:
as §1

Test [9] concerns FaDu. Kind of test: Synergistic antiproliferative activity against human FADU cells assessed as fractional inhibition at 0.5 uM preincubated for 1 hr followed by irradiation with 10 Gy IR and measured after 6 days by MTT assay (reference value: 0.388). The format is functional. Put shortly: as §1
In test [10] the test system is SCC-25. The experiment in a line: Synergistic induction of apoptosis in human SCC25 cells assessed as increase in caspase at 0.5 uM followed by irradiation with 5 Gy IR incubated for 48 hrs by luminescence based analysis. It is filed as functional, cell-based.
In test [11] the test system is FaDu. Kind of test: Synergistic antiproliferative activity against human FADU cells assessed as fractional inhibition at 0.005 uM preincubated for 1 hr followed by irradiation with 10 Gy IR and measured after 6 days by MTT assay (reference value: 0.388). The format is functional. Put shortly:
as §1

Test [12] relates to SCC-25. The experiment in a line: Antiproliferative activity against human SCC25 cells assessed as reduction in cell viability at 1 uM after 6 days by MTT assay relative to control. The format is functional, cell-based. Put shortly: as §1
Test [13] deals with T1, Nuclear factor erythroid 2-related factor 2 (Homo sapiens) (UniProt Q16236).
T1 sequence (whole entry): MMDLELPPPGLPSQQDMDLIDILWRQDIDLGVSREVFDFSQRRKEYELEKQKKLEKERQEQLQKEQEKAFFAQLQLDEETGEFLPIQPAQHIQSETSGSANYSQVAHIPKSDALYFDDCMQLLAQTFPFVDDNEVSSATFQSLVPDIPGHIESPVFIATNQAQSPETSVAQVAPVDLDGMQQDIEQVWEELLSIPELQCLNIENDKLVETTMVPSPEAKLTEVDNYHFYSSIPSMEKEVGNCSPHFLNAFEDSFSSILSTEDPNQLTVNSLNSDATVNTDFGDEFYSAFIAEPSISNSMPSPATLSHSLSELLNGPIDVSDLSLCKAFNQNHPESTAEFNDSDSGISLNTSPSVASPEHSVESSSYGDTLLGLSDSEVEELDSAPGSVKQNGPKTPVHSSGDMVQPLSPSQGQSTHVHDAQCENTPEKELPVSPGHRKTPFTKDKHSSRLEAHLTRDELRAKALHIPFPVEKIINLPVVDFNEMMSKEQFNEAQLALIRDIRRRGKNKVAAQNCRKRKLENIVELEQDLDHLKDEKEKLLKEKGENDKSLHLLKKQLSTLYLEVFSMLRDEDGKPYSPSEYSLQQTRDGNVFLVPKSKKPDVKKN
The experiment in a line: Synergistic inhibition of Nrf2 in human FADU cells at 0.5 uM followed by irradiation with 5 Gy IR incubated for 48 hrs by immunofluorescence analysis. It is filed as cell-based.

Test [14] relates to SCC-25. Kind of test: Synergistic antiproliferative activity against human SCC25 cells assessed as combination index at 0.005 uM preincubated for 1 hr followed by irradiation with 2.5 Gy IR and measured after 6 days by MTT assay. The format is functional. Put shortly: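 SCC-25 cells grown in DMEM with 10% FBS at 37 °C, 5% CO2, seeded 1000 cells/well in 96-well plates and left 24 h. Drug in DMSO, diluted in complete medium, added 1 h before X-irradiation. A movable 5 mm lead shield gave 0, 2.5, 5 or 10 Gy on one plate. After 6 days, MTT readout at 570 nm. Combination index by Chou–Talalay from viability data.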

For test [15], the system named is SCC-25. Kind of test: Synergistic antiproliferative activity against human SCC25 cells assessed as fractional inhibition at 0.005 uM preincubated for 1 hr followed by irradiation with 5 Gy IR and measured after 6 days by MTT assay (reference value: 0.133). The format is functional. Put shortly:
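SCC-25 cells seeded 1000/well in 96-well plates in DMEM/10% FBS and left 24 h. Drug or vehicle added, then after 1 h X-irradiated to 2.5, 5 or 10 Gy on one plate using a shifted lead shield. Plates incubated 6 days, then MTT (0.5 mg/mL, 45 min), DMSO solubilisation, absorbance at 570 nm. Fractional inhibition = 1 − fraction of surviving cells.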

The test system of test [16] is FaDu. Kind of test: Synergistic induction of apoptosis in human FADU cells assessed as decrease in Bcl2 at 0.5 uM followed by irradiation with 5 Gy IR incubated for 48 hrs by immunoblot analysis. It is filed as functional, cell-based. Put shortly: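 FaDu cells received drug, 5 Gy IR, or both; vehicle-only controls. Lysates collected after 48 h and immunoblotted with primary antibodies to NRF2, cyclin B1, CDK1, Bax and Bcl-2. Membranes stripped and reprobed for beta-actin as loading control.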

The test system of test [17] is FaDu. Kind of test: Induction of cell cycle arrest in human FADU cells at 0.5 uM by propidium iodide staining based flow cytometry. It is filed as functional. Put shortly:
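Cell-cycle distribution was measured by propidium iodide staining and flow cytometry. Readings were taken 6 and 24 h after compound alone, 5 Gy IR alone, or the combination, against control.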
For orientation: Flow cytometry measures light scatter and fluorescence of single cells or particles in a stream.

Turning to `COc1ccc2c(c1)N(CCO)C1=C(C(=O)OC1)C2c1ccccc1` (configuration not stated), the “fractional inhibitory concentration index (FICI)” value in [1] amounted to 0.425; in test [4] it was 0.361; in test [6], 0.681; in test [8] it was 0.383; in [9], 0.613; in test [11], 0.346. The “fractional inhibitory concentration index (FICI)” value in [15] amounted to 0.157. For the same compound, the CI was 0.406 in test [2], 0.314 in test [5] and 1.216 in [14]. Also, the inhibition entry in test [3] was “Dose-dependent effect”. Also, the result in test [7], in [10] and in [16] was Active. In test [12], the inhibition result is “inactive”. Also, the inhibition result in test [13] is “Active”. Besides, in [17], the outcome was inactive.
